{"source": "ChEMBL document CHEMBL4622838", "about": "“Deuteration of the farnesyl terminal methyl groups of δ-tocotrienol and its effects on the metabolic stability and ability of inducing G-CSF production” (Bioorg Med Chem, 2020)", "key": {"[1]": {"assay": "Volume of distribution in CD2F1 mouse at 50 mg/kg, iv measured up to 24 hrs", "assay_type": "ADME, organism-based", "conditions": "in vivo", "in_short": "(§1)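 Single IV bolus, 50 mg/Kg, emulsified in PBS with 33% PEG400 and 2% tween 80, 150 µL/mouse, filter-sterilized; n = 4 per group. Retro-orbital blood into EDTA potassium tubes at 0, 5, 10, 30 min, 1, 2, 4, 6, 12, 24 h. Plasma extracted with methanol (2% ascorbic acid) and heptane (1% BHT) plus internal standard; HPLC-fluorescence quantitation.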"}, "[2]": {"assay": "AUC (0 to infinity) in CD2F1 mouse at 50 mg/kg, iv measured up to 24 hrs", "assay_type": "ADME, organism-based", "set-up": "dose 50 mg/kg, time infinity, route intravenous", "conditions": "in vivo", "in_short": "(§2)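 Single IV bolus in CD2F1 mice, emulsified in PBS with 33% PEG400 and 2% tween 80 (150 µL/mouse, 0.22 µm filtered), n = 4 per group. Retro-orbital blood into EDTA-K tubes at 0, 5, 10, 30 min and 1, 2, 4, 6, 12, 24 h. Plasma extracted with methanol/ascorbic acid plus heptane/BHT, internal standard, HPLC-fluorescence.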"}, "[3]": {"assay": "Intrinsic clearance in mouse liver microsomes", "assay_type": "ADME, Microsome", "in_short": "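Mouse liver microsomes (5 mg protein/mL) in potassium phosphate buffer pH 7.4 with EDTA; compound 1 µM preincubated 30 min at 37 °C, reaction started with NADPH-generating system (NADP⁺, glucose-6-phosphate, MgCl₂, G6PDH); no-NADPH control. Sampled at 5, 15, 30 min into cold acetonitrile with internal standard; percent remaining measured; half-life and clearance calculated; n = 3.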"}, "[4]": {"assay": "Metabolic stability in mouse liver microsomes assessed as compound degradation at 1 uM preincubated for 30 mins followed by NADPH addition measured up to 30 mins by HPLC-UV analysis", "assay_type": "ADME, Microsome", "conditions": "0.5 h", "in_short": "(§3)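 Mouse liver microsomes (5 mg protein/mL) in 0.2 M potassium phosphate, pH 7.4, with EDTA. Test compound at 1 µM preincubated 30 min at 37 °C, then started with an NADPH-generating system (NADP⁺, Glc-6-PO₄, MgCl₂, G6PDH); controls received buffer in place of NADPH. Sampled at 5, 15 and 30 min into cold acetonitrile containing GT3 internal standard. Percent remaining reported, n = 3.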"}, "[5]": {"assay": "AUC (0 to last) in CD2F1 mouse at 50 mg/kg, iv measured up to 24 hrs", "assay_type": "ADME, organism-based", "set-up": "dose 50 mg/kg, route intravenous, time 0 - last", "conditions": "in vivo", "in_short": "as §2"}, "[6]": {"assay": "Metabolic stability in mouse live microsomes assessed as compound degradation in absence of NADPH", "assay_type": "ADME, Liver, Microsome", "in_short": "as §3"}, "[7]": {"assay": "AUC (0 to last) in CD2F1 mouse at 200 mg/kg, sc measured up to 24 hrs", "assay_type": "ADME, organism-based", "set-up": "dose 200 mg/kg, route subcutaneous, time 0 - last", "conditions": "in vivo", "in_short": "as §2, with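 “SC injection” for “IV bolus”, “5%” for “33% PEG400 and 2%”, “(100” for “(150”, “7.5, 15,” for “5, 10,”, “6, 8,” for “6,”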"}, "[8]": {"assay": "Plasma concentration in CD2F1 mouse at 200 mg/kg, sc administered as single dose measured after 1 hr by HPLC-fluorescence analysis", "assay_type": "ADME, organism-based", "in_short": "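Single subcutaneous dose of 200 mg/Kg in CD2F1 mice, emulsified in PBS with 5% tween 80 and filter-sterilized, n = 3–4. Retro-orbital blood drawn at 0 min to 24 h. Plasma mixed with internal standard, methanol containing 2% ascorbic acid and heptane containing 1% BHT. Upper layer dried under N₂, reconstituted in methanol and quantified by HPLC-fluorescence.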"}, "[9]": {"assay": "Cmax in CD2F1 mouse at 200 mg/kg, sc measured up to 24 hrs", "assay_type": "ADME, organism-based", "set-up": "dose 200 mg/kg, route subcutaneous", "conditions": "in vivo", "in_short": "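Single subcutaneous dose, 200 mg/Kg, emulsified in PBS with 5% tween 80, 100 µL/mouse, filter-sterilized; n = 4 per group. Retro-orbital blood into EDTA potassium tubes at 0, 7.5, 15, 30 min, 1, 2, 4, 6, 8, 12, 24 h; plasma at -80 °C. Heptane/methanol extraction with internal standard, HPLC-fluorescence; peak concentration taken from the concentration-time profile.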"}, "[10]": {"assay": "Half life in mouse liver microsomes", "assay_type": "ADME, Microsome"}, "[11]": {"assay": "Clearance in CD2F1 mouse at 50 mg/kg, iv measured up to 24 hrs", "assay_type": "ADME, organism-based", "conditions": "in vivo", "in_short": "as §1"}, "[12]": {"test_system": "Mus musculus", "assay": "Induction of G-CSF production in CD2F1 mouse at 200 mg/kg, sc by G-CSF ELISA kit method", "assay_type": "functional, organism-based", "conditions": "TDE = time-dependent effect", "in_short": "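CD2F1 mice, subcutaneous dose of 0.5 mM/Kg (200 mg/Kg) emulsified in PBS with 5% tween 80, n = 3–4. Blood taken into EDTA-K tubes at 8, 12, 24 and 48 h. Plasma spun at 1200 rpm, 15 min, 4 °C and held at −80 °C. G-CSF measured by mouse ELISA, each sample run in duplicate and averaged, with a standard curve on every plate.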"}, "[13]": {"test_system": "Mus musculus", "assay": "Induction of G-CSF production in CD2F1 mouse at 200 mg/kg, sc pretreated with ketoconazole after 24 hrs by G-CSF ELISA kit method", "assay_type": "functional, organism-based", "in_short": "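CD2F1 mice received ketoconazole in corn oil (5 mg/250 µL/mouse) by oral gavage at 26, 14 and 2 h before drug. Drug then given subcutaneously at 200 mg/Kg in 5% tween 80/PBS, n = 3. Plasma collected at 8 and 24 h. G-CSF measured by ELISA in duplicate against a per-plate standard curve.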"}}, "note": "The source made the active and inactive calls. The rule behind the calls is not given here."}
{"smiles": "[2H]C([2H])([2H])C(=CCC/C(C)=C/CC/C(C)=C/CC[C@]1(C)CCc2cc(O)cc(C)c2O1)C([2H])([2H])[2H]", "values": [{"measurement": "Vd", "setting": "[1]", "value": 21.3, "unit": "L/kg"}, {"measurement": "AUC", "setting": "[2]", "value": 35707, "unit": "ng·h/mL"}, {"measurement": "CLH", "setting": "[3]", "value": 3580, "unit": "µL/min/mg"}, {"measurement": "Stability", "setting": "[4]", "value": "Unstable"}, {"measurement": "AUClast", "setting": "[5]", "value": 34213, "unit": "ng·h/mL"}, {"measurement": "Stability", "setting": "[6]", "value": "Stable"}, {"measurement": "AUClast", "setting": "[7]", "value": 11354, "unit": "ng·h/mL"}, {"measurement": "concentration at 1 h", "setting": "[8]", "value": "800 to 1000", "unit": "ng/mL"}, {"measurement": "Cmax", "setting": "[9]", "value": 970, "unit": "ng/mL"}, {"measurement": "t1/2", "setting": "[10]", "value": 2.642, "unit": "h"}, {"measurement": "CL", "setting": "[11]", "value": 23.3, "unit": "mL/min/kg"}]}
{"smiles": "CC(C)=CCC/C(C)=C/CC/C(C)=C/CC[C@]1(C)CCc2cc(O)cc(C)c2O1", "note": "[DELTA-TOCOTRIENOL]", "values": [{"measurement": "Activity", "setting": "[12]", "value": "Tde"}, {"measurement": "Activity", "setting": "[12]; tested as the 2H-labelled form", "value": "Tde"}, {"measurement": "Vd", "setting": "[1]", "value": 20.7, "unit": "L/kg"}, {"measurement": "AUC", "setting": "[2]", "value": 33456, "unit": "ng·h/mL"}, {"measurement": "CLH", "setting": "[3]", "value": 5260, "unit": "µL/min/mg"}, {"measurement": "Stability", "setting": "[4]", "value": "Unstable"}, {"measurement": "AUClast", "setting": "[5]", "value": 32804, "unit": "ng·h/mL"}, {"measurement": "Stability", "setting": "[6]", "value": "Stable"}, {"measurement": "AUClast", "setting": "[7]", "value": 10314, "unit": "ng·h/mL"}, {"measurement": "concentration at 1 h", "setting": "[8]", "value": "800 to 1000", "unit": "ng/mL"}, {"measurement": "Cmax", "setting": "[9]", "value": 810, "unit": "ng/mL"}, {"measurement": "t1/2", "setting": "[10]", "value": 1.778, "unit": "h"}, {"measurement": "CL", "setting": "[11]", "value": 24.92, "unit": "mL/min/kg"}, {"measurement": "Activity", "setting": "[13]", "value": "Active"}, {"measurement": "Activity", "setting": "[13]; tested as the 2H-labelled form", "value": "Active"}]}
